Assay outcomes: PubChem BioAssay, several laboratories
A1 inh – inhibitors of the anti-apoptotic protein A1, read as caspase activation. MEF A1-2A-BIM cells, Caspase-Glo 3/7 luminescence, 3 h; percent of clofoctol response, vehicle zero. caspase activation, % (test concentration not listed). 330,000 compounds, 0.066% hits;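 active = over half of replicate activation scores above 10%, or exactly half above 10 with the replicate mean above 10; inconclusive = replicate mean below 10 yet half the replicates above 10; inactive = over half of replicates below 10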
H9c2 TAG inh – triacylglycerol accumulation inhibition. H9c2 cells, Nile Red lipid (TAG) fluorescence; cells loaded with 200 µM oleic acid. inhibition, % at 12.5 µM. 230,000 compounds, 0.66% hits;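 active = pattern-corrected inhibition of lipid staining of at least 50% with the nuclear-stain viability signal not falling by more than 50%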;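 also: 0% = DMSO wells and 100% = triacsin C control wells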
Beta cell apopt – blocks beta cell apoptosis | INS-1E cytokine-induced death, ATP luminescence, 48 h; percent of positive-control rescue, neutral wells zero | protection from apoptosis, % (test concentration not listed) | 300,000 compounds, 0.8% hits | AID 435005;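 active = Every replicate reaches about 75%, or at least half do and their mean reaches it too, limit read from the data; inconclusive = At least half of replicates reach the limit but their mean does not; inactive = Under half of replicates reach the limit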;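 also: 0% = cytokine-treated negative control wells and 100% = positive control rescue; higher means more ATP so stronger rescue from cytokine killing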
T cruzi repl – T. cruzi replication inhibition; T. cruzi beta-gal in NIH3T3, luminescence, 90 h; inhibition, % (concentration not given with the values); 300,000 compounds, 1.4% hits; AID 1885;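 active = mean inhibition across valid replicates above about 55%, limit read from the data; inconclusive = mean below that limit but half or more replicates reach it; inactive = mean below it, under half of replicates reach it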;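 also: signal also drops with host cell toxicity which is not excluded here; 0% = plate median of DMSO wells and 100% = zero luminescence signal; higher percent means less beta-gal luminescence so fewer parasites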
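Assay system: NIH/3T3 host cells with β-galactosidase reporter T. cruzi; input: 5,000 host fibroblasts per well; compound: single 50 nL compound addition per well in DMSO; timing: ≥90 h infection period, 3 h prior cell attachment; measured by: GalScreen β-gal luminescence, detergent lysis, 60 min; evaluation: percent inhibition of parasite-derived β-gal signal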
Calb FLC – C. albicans growth modulation with fluconazole; 300,000 compounds, 0.57% hits; growth inhibition, % (no concentration beside the values); C. albicans CaCi-2 + fluconazole, Alamar Blue growth, 48 h; AID 1979;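 active = growth inhibition above about 58% in most replicates, limit read from the data, passing the limit was not always enough; inconclusive = exactly half the replicates above a set limit; inactive = most replicates below a set limit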;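 also: all wells also contain fluconazole at 8 µg/ml as a sub-toxic cotreatment; 0% = median of DMSO wells and 100% = median of geldanamycin control wells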
CSC inhib – blocks cancer stem cells; cancer stem cell-like cells viability, luminescence; inhibition, % at 7.5 µM; 300,000 compounds, 1.1% hits; in the data active = inhibition above about 75%; inconclusive = no clear call, values can overlap the other calls; tested in HMLE shEcad cells
H9c2 TAG conf – triacylglycerol accumulation inhibition, confirmation; H9c2 lipid accumulation, Nile Red fluorescence; cells loaded with 200 µM oleic acid; inhibition, % at 12.5 µM; shares compounds with H9c2 TAG inh; 990 compounds, 71% hits;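 active = mean inhibition across replicates of 40% or more; inactive = mean inhibition below 40%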;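 also: plate controls were DMSO only wells for no effect and Triacsin C treated wells for full effect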
The depositor's hits bear a star; ? = inconclusive; nt = no result given. Shown are actives, neighbours in structure and some others; about 3.1% of the full set was active somewhere.

SMILES	A1 inh	H9c2 TAG inh	Beta cell apopt	T cruzi repl	Calb FLC	CSC inhib	H9c2 TAG conf
Cc1ccc(-c2cc3c(nn2)-c2ccccc2C3=O)cc1	-8	-8	33	-16	-12	54	nt
COc1cc(/C=N/NC(N)=S)cc(Br)c1OCc1ccccc1F	3	nt	22	39	30	-30	nt
COc1ccc(NC(=O)c2nc(C)c(C3(C)CC(c4ccccc4)=NO3)s2)cc1 (stereo not given)	0	76*	45	14	-19	64	94*
N#Cc1ccc(/C=N/N=C(N)N)cc1	-1	6	10	35	-6	6	nt
Cn1nnc2c[n+](CC(=O)c3ccc4ccccc4c3)cc(Br)c21	0	6	-5	-16	3	5	nt
COc1cc(-c2cnc3c(NC=O)cc(-c4cccnc4)cn23)cc(OC)c1OC	nt	54*	nt	nt	nt	nt	46*
Cc1ccccc1N=Nc1c(C)[nH]n(C(N)=S)c1=O	-5	nt	28	-4	27	0	nt
CCN(CC)CCn1c(SCC(=O)Nc2cccc(OC)c2)nc2c(sc3ccccc32)c1=O	1	52*	7	7	2	16	54*
Cc1ccsc1-c1nc(C(N)=O)c2[nH]c(=O)n(-c3ccc(Cl)cc3)c2n1	0	57*	0	-3	7	1	42*
CCN(CC)c1ccc(/C=N/Nc2nc(C)cc(C)n2)cc1	1	51*	70	-5	-2	3	30
COc1ccc(CNC(=O)[C@H](C)NC(=O)C2CCN(S(=O)(=O)c3ccc(F)cc3)CC2)cc1	-1	nt	5	10	-3	-7	nt
O=C(COC(=O)Cn1cnc2ccccc21)Nc1ccc(OC(F)F)cc1	2	15	5	nt	nt	-7	nt
Cc1cccc(-n2ncc3c2CCCC3NC(=O)c2ccc[n+]([O-])c2)c1C (stereo not given)	0	nt	-3	-17	4	-3	nt
O=S(=O)(Nc1cccnc1)c1cccc(C(F)(F)F)c1	0	nt	-2	-9	34	-4	nt
CC1CCN(C(=O)CNC(=O)CNS(=O)(=O)c2ccccc2)CC1	0	nt	-3	1	7	-15	nt
CC(C)c1ccc(Nc2nc(N3CCOCC3)nc(N3CCOCC3)n2)cc1	nt	74*	nt	nt	nt	nt	91*
Cc1cccc(Nc2nc(-c3ccc4c(c3)OCCO4)cs2)c1	0	12	2	-16	-22	5	nt
C[C@H]1CN([C@@H](C)CO)C(=O)c2cc(NC(=O)Nc3cccc4ccccc34)ccc2O[C@@H]1CN(C)Cc1ccc(-c2ccccc2)cc1	0	72*	17	nt	nt	30	71*
Nc1c(Cl)cc(-c2csc(N3CCCC3c3nc4cc(Cl)c(N5CCCCC5)cc4n3CCCO)n2)cc1Cl (stereo not given)	1	93*	0	8	-8	-5	128*
COc1ccccc1CNC(=O)Nc1nc(C(N)CCc2ccccc2)cs1 (stereo not given)	nt	57*	nt	nt	nt	nt	35
CCOC(=O)c1c(NC(C)=O)sc2c(OCC(O)CN(CC)CC)c(Br)ccc12 (stereo not given)	0	69*	27	48	-10	25	47*
Clc1cccc(Nc2nc(-c3ccncc3)cs2)c1	-1	81*	-26	66*	10	?	59*
Cc1ccc(NC(=O)CNC(=O)CC23CC4CC(CC(C4)C2)C3)c(O)c1	-1	24	2	-5	-1	43	nt
Cc1cc(=O)oc2cc(NC(=O)c3cccc(Br)c3)ccc12	0	69*	43	5	7	17	52*
COCCS(=O)(=O)N(Cc1ccc(Br)cc1)[C@@H](C)C(=O)OC	nt	53*	nt	nt	nt	nt	-3
SMILES	A1 inh	H9c2 TAG inh	Beta cell apopt	T cruzi repl	Calb FLC	CSC inhib	H9c2 TAG conf
CC1=NN(c2ccccc2)C(=O)C1N=Nc1ccc(C)cc1 (stereo not given)	-2	nt	-13	2	-4	-12	nt
COc1ccc(N2CCN(C(=O)COC(=O)CCOc3ccc(C)cc3)CC2)cc1	-1	10	-5	-15	-5	-10	nt
CCc1ccc(/C=C2\SC(=S)N(CCCC(=O)N3CCN(C)CC3)C2=O)cc1	nt	-5	nt	nt	nt	nt	nt
O=C(c1ccc2ccccc2c1)N1CCN(c2ccc(O)cc2)CC1	1	-4	-14	-5	?	27	nt
CCc1nnc(NC(=O)CSc2nnc(C(C)NC(=O)c3ccccc3)n2C)s1 (stereo not given)	0	nt	-8	-1	-6	-17	nt
O=C(CSc1ccccc1)Nc1ccc(N2CCOCC2)c(F)c1	0	11	1	6	14	11	nt
CCN(CC)CCNc1nc(-n2nc(C)cc2C)nc2sc3c(c12)CC(C)(C)OC3	0	55*	-9	?	5	13	56*
CCOc1ccc(Cc2nnc(SCC(=O)Nc3ccccc3)n(N)c2=O)cc1	1	50*	nt	0	3	1	68*
COc1cc(OC)cc(C(=O)N2CC(=O)Nc3ccccc32)c1	1	58*	15	-7	1	56	63*
O=C(Nc1sc2c(c1-c1nc3ccccc3[nH]1)CCCC2)C1CCCC1	-1	58*	8	40	6	22	60*
CCCCCc1cc(=O)oc2c(C(CCN3CCN(c4ccccc4)CC3)c3ccc4c(c3)OCO4)c(OC)cc(OC)c12 (stereo not given)	0	65*	7	34	-9	14	74*
N[C@@H](Cc1cnc[nH]1)C(=O)Nc1ccc2ccccc2c1	nt	-6	nt	nt	nt	nt	nt
CCN(CC(=O)NC1CCS(=O)(=O)C1)c1ccc([N+](=O)[O-])cc1C#N (stereo not given)	0	27	3	nt	nt	-12	nt
O=C(CSc1nc2ccc(Nc3nc(N4CCOCC4)nc(N4CCOCC4)n3)cc2s1)Nc1ccccc1F	-1	73*	7	nt	26	-4	78*
Cn1c2ccccc2c2c(C(=O)N3CCN(C(=O)c4ccco4)CC3)cn(C3CCCCC3)c(=O)c21	-1	50*	0	19	-1	-2	35
CC(C)NC(=O)Nc1ccc2c(c1)C(=O)N([C@H](C)CO)C[C@H](C)[C@@H](CN(C)S(=O)(=O)c1cn(C)cn1)O2	0	-1	1	nt	nt	-22	nt
Oc1ccc(NC(=S)N=Nc2c(O)[nH]c3ccccc23)cc1	0	3	3	-35	-1	12	nt
